Data taken from ChEMBL document CHEMBL5696442, “Discovery of type II inhibitors of TGFβ-activated kinase 1 (TAK1) and mitogen-activated protein kinase kinase kinase kinase 2 (MAP4K2)” (J Med Chem, 2015).

Experiments:
[1] = target: Mitogen-activated protein kinase 9 (Homo sapiens, UniProt P45984); experiment: Inhibition of JNK2 Lys2 labeling site in human Huh-7 cell lysate at 1 uM by KiNativ Profiling analysis relative to control; assay type: subcellular
[2] = target: Mitogen-activated protein kinase kinase kinase kinase 4 (Homo sapiens, UniProt O95819); experiment: Inhibition of ZC1 Lys2 labeling site in human Huh-7 cell lysate at 1 uM by KiNativ Profiling analysis relative to control; assay type: subcellular
[3] = test system: MEF; experiment: Inhibition of TGF-beta induced p38 MAPK phosphorylation level in wild type mouse MEF cells incubated for 1 hr followed by TGF-beta stimulation by Western blot analysis; assay type: functional, cell-based; conditions: dose <= 500.0 nM
[4] = target: Ephrin type-A receptor 2 (Homo sapiens, UniProt P29317); experiment: Inhibition of EphA2 ACT labeling site in human Huh-7 cells at 1 uM by KiNativ Profiling analysis relative to control; assay type: cell-based
[5] = target: Misshapen-like kinase 1 (Homo sapiens) (UniProt Q8N4C8); experiment: Inhibition of ZC3 Lys2 labeling site in human A-375 cells at 0.5 uM by KiNativ Profiling analysis relative to control; assay type: cell-based
[6] = target: eIF-2-alpha kinase GCN2 (Homo sapiens) (UniProt Q9P2K8); experiment: Inhibition of GCN2 domain2 Lys1 labeling site in human A-375 cells at 5 uM by KiNativ Profiling analysis relative to control; assay type: cell-based
[7] = target: Tyrosine-protein kinase JAK1 (Homo sapiens) (UniProt P23458); experiment: Inhibition of JAK1 in human A-375 cells at 5 uM by KiNativ Profiling analysis relative to control; assay type: cell-based
Tyrosine-protein kinase JAK1 (Homo sapiens), sequence (P23458 whole entry): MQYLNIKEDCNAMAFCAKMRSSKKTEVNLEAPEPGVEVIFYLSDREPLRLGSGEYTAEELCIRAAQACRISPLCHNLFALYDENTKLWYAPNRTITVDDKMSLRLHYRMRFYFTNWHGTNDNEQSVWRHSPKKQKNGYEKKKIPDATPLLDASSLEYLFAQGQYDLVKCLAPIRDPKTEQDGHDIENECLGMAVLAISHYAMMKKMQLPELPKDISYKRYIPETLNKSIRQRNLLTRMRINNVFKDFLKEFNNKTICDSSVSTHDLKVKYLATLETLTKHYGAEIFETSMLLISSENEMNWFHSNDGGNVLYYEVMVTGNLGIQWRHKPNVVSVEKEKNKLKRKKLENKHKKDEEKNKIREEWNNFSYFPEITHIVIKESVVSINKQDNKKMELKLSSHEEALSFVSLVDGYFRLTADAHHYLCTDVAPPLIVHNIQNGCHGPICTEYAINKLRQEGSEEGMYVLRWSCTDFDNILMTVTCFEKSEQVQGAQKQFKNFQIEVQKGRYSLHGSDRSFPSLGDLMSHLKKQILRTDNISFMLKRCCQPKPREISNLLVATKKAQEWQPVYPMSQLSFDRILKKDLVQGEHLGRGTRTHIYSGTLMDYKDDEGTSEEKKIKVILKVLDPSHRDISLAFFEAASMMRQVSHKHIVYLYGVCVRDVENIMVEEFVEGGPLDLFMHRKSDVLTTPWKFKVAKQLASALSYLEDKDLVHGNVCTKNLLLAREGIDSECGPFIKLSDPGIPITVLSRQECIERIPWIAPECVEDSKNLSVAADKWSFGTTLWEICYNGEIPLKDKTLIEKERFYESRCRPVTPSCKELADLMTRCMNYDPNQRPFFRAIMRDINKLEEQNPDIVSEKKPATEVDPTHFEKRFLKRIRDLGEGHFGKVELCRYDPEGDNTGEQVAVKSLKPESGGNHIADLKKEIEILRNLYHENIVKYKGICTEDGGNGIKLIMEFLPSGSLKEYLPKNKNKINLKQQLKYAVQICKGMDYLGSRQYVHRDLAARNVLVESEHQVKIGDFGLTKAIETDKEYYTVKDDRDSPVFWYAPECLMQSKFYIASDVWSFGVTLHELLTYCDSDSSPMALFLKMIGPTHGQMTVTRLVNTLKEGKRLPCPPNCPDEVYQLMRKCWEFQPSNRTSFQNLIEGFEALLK

[8] = target: Mitogen-activated protein kinase kinase kinase 11 (Homo sapiens) (UniProt Q16584); experiment: Inhibition of MLK3 Lys2 labeling site in human A-375 cells at 5 uM by KiNativ Profiling analysis relative to control; assay type: cell-based
Mitogen-activated protein kinase kinase kinase 11 (Homo sapiens), sequence (Q16584 whole entry, looked up): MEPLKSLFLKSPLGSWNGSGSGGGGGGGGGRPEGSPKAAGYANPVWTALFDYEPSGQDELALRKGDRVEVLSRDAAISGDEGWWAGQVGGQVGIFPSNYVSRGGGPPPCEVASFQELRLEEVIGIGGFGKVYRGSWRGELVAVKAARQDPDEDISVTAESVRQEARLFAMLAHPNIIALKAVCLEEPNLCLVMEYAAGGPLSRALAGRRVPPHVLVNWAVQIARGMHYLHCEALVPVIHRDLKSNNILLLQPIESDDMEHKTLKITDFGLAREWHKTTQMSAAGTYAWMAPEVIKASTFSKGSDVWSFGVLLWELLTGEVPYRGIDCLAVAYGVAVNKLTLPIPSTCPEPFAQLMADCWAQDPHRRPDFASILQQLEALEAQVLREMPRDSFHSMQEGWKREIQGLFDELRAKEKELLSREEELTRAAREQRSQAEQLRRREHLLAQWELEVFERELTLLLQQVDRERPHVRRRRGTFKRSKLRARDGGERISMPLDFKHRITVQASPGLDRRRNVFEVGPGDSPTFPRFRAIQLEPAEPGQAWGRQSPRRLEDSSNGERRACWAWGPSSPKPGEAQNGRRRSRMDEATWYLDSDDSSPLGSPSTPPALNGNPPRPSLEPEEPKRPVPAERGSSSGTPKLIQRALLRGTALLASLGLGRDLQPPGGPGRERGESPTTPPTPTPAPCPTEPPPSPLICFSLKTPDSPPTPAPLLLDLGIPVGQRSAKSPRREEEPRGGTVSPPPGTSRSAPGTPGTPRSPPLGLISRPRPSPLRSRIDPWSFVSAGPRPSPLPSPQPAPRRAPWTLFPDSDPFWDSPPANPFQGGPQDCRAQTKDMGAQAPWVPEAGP

[9] = target: Serine/threonine-protein kinase Nek7 (Homo sapiens) (UniProt Q8TDX7); experiment: Inhibition of NEK7 Lys2 labeling site in human A-375 cells at 5 uM by KiNativ Profiling analysis relative to control; assay type: cell-based
Serine/threonine-protein kinase Nek7 (Homo sapiens), sequence (Q8TDX7 whole entry, looked up): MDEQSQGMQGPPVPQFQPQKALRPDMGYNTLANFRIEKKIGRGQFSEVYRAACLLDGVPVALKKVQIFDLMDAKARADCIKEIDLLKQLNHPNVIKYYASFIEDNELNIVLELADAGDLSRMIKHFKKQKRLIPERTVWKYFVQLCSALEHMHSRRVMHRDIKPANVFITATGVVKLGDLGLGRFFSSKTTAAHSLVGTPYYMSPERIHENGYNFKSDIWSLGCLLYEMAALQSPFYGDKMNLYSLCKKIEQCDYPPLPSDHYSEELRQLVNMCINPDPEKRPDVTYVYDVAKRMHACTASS

[10] = target: Serine/threonine-protein kinase WNK2 (Homo sapiens) (UniProt Q9Y3S1); experiment: Inhibition of Wnk2 ATP Loop labeling site in human A-375 cells at 5 uM by KiNativ Profiling analysis relative to control; assay type: cell-based
Serine/threonine-protein kinase WNK2 (Homo sapiens), sequence (Q9Y3S1 whole entry, the tested form may be a part): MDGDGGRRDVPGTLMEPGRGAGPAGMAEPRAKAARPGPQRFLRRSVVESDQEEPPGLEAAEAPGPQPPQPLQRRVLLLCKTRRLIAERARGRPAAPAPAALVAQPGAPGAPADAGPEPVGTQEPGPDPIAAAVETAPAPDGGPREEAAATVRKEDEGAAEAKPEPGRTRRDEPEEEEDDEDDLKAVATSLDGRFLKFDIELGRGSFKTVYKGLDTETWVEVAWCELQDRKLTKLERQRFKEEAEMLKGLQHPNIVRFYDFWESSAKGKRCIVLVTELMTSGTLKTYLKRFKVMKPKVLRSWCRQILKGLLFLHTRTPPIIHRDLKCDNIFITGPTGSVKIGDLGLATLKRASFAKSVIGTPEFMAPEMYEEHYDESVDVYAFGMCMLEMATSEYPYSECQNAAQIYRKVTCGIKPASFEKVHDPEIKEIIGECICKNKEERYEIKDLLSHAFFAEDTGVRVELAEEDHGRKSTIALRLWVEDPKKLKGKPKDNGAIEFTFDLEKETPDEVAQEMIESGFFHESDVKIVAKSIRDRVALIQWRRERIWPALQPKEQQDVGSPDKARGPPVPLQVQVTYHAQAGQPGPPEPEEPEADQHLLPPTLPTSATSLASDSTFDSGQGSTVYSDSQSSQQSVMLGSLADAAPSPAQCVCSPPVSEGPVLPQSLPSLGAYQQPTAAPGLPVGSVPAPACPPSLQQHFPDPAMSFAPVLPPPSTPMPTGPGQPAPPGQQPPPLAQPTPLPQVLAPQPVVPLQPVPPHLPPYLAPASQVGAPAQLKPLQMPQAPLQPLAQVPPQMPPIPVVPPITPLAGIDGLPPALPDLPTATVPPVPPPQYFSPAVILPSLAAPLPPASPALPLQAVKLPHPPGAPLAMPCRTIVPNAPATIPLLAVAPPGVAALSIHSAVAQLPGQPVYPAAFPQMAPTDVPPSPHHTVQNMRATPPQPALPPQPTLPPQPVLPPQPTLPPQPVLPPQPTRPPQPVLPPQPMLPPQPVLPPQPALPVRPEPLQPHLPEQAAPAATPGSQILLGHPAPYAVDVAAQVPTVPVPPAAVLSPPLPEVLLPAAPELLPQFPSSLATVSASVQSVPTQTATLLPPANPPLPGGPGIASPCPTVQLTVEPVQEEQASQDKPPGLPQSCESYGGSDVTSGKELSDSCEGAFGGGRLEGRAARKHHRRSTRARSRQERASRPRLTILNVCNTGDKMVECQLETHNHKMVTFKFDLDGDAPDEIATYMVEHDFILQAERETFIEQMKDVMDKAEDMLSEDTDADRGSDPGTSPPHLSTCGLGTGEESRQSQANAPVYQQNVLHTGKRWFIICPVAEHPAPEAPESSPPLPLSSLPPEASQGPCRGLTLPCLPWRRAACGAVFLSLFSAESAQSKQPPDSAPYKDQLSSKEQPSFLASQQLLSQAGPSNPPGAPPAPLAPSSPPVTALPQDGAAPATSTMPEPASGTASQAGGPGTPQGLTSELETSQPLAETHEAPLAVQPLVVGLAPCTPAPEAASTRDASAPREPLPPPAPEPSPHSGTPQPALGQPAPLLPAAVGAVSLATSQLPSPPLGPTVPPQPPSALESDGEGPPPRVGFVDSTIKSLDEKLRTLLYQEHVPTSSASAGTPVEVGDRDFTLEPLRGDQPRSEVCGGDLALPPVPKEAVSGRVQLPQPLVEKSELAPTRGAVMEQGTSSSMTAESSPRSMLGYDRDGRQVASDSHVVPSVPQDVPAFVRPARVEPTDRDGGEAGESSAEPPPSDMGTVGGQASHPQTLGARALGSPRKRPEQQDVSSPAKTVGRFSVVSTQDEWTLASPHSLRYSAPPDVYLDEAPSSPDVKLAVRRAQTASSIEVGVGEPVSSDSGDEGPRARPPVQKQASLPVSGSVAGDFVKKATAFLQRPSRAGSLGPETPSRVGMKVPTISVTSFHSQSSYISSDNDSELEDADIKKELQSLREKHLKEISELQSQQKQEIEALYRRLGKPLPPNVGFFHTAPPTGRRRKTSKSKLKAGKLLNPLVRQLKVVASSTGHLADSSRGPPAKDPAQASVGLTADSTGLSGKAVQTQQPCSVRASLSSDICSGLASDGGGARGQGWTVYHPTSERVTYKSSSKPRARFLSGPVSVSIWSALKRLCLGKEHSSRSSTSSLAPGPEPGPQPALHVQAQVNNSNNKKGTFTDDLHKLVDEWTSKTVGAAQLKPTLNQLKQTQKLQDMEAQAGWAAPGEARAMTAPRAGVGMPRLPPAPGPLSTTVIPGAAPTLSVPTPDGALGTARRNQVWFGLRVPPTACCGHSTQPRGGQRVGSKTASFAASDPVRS

[11] = target: Ribosomal protein S6 kinase alpha-1 (Homo sapiens) (UniProt Q15418); experiment: Inhibition of RSK1 domain2 Lys2 labeling site in human A-375 cells at 0.5 uM by KiNativ Profiling analysis relative to control; assay type: cell-based
Method in brief: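 Live A375 melanoma cells treated with compound at 5 or 0.5 μM, then lysed. Lysate kinases were labeled with a lysine-reactive ATP or ADP-biotin probe. Inhibition was read as protection of labeling sites from the probe.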

[12] = target: Serine/threonine-protein kinase WNK1 (Homo sapiens) (UniProt Q9H4A3); experiment: Inhibition of Wnk1 Lys2 labeling site in human A-375 cells at 0.5 uM by KiNativ Profiling analysis relative to control; assay type: cell-based
[13] = target: RAC-gamma serine/threonine-protein kinase (Homo sapiens) (UniProt Q9Y243); experiment: Inhibition of AKT3 ATP Loop labeling site in human A-375 cells at 0.05 uM by KiNativ Profiling analysis relative to control; assay type: cell-based
[14] = target: Tyrosine-protein kinase Fer (Homo sapiens, UniProt P16591); experiment: Inhibition of FER ACT labeling site in human A-375 cells at 0.05 uM by KiNativ Profiling analysis relative to control; assay type: cell-based
[15] = target: T1, Interleukin-1 receptor-associated kinase 4 (Homo sapiens) (UniProt Q9NWZ3); experiment: Inhibition of IRAK4 Lys2 labeling site in human A-375 cells at 0.05 uM by KiNativ Profiling analysis relative to control; assay type: cell-based
T1 sequence (whole entry): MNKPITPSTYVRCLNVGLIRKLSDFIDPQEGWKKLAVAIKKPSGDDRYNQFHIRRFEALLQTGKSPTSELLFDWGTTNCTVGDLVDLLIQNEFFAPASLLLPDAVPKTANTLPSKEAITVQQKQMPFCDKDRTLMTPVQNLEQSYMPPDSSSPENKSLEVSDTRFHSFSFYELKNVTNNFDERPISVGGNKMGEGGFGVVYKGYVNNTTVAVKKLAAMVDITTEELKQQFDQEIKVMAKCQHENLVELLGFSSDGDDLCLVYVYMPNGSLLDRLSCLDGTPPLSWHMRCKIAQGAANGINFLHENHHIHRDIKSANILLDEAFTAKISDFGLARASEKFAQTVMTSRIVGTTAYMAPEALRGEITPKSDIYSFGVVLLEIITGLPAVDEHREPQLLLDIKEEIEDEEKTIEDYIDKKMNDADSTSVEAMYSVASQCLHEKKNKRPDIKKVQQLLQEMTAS

[16] = target: Mitogen-activated protein kinase 8 (Homo sapiens, UniProt P45983); experiment: Inhibition of JNK1 Lys2 labeling site in human A-375 cells at 0.05 uM by KiNativ Profiling analysis relative to control; assay type: cell-based
[17] = target: T2, Serine/threonine-protein kinase Nek8 (Homo sapiens) (UniProt Q86SG6); experiment: Inhibition of NEK8 Lys2 labeling site in human A-375 cells at 0.05 uM by KiNativ Profiling analysis relative to control; assay type: cell-based
T2 sequence (whole entry): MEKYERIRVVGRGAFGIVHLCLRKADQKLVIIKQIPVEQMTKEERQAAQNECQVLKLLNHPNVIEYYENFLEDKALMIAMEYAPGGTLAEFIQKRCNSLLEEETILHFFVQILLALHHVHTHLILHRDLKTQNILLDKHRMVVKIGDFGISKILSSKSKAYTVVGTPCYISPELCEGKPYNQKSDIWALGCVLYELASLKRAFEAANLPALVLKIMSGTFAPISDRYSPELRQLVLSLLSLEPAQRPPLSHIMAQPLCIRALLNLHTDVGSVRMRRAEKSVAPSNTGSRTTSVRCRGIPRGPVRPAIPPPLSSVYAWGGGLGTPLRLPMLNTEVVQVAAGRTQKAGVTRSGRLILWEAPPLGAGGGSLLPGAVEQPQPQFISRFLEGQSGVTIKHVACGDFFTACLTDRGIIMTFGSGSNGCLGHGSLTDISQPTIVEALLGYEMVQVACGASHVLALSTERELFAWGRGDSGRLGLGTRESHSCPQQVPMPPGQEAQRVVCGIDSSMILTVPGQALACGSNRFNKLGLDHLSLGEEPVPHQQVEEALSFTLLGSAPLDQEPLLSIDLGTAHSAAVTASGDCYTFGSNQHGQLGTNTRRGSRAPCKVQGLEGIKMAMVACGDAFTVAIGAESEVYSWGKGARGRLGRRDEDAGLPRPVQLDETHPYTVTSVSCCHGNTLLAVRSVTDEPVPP

[18] = target: Ribosomal protein S6 kinase alpha-3 (Homo sapiens) (UniProt P51812); experiment: Inhibition of RSK2 domain2 Protein Kinase Domain in human A-375 cells at 0.05 uM by KiNativ Profiling analysis relative to control; assay type: cell-based
[19] = target: Serine/threonine-protein kinase WNK4 (Homo sapiens) (UniProt Q96J92); experiment: Inhibition of Wnk4 Lys2 labeling site in human A-375 cells at 0.05 uM by KiNativ Profiling analysis relative to control; assay type: cell-based

Mitogen-activated protein kinase 9, sequence (P45984 whole entry, looked up): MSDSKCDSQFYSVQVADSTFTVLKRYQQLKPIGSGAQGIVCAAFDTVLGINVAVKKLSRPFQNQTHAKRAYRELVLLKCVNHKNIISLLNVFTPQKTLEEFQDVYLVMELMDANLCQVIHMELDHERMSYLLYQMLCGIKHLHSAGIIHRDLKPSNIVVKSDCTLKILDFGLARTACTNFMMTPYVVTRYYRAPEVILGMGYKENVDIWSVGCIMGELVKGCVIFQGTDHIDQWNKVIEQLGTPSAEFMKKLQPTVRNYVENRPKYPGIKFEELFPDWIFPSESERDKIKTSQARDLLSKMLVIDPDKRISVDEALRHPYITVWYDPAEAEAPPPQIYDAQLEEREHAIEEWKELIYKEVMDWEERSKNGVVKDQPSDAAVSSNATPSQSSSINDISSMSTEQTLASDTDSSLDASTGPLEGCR

For `CNc1cc(Oc2cc(C(=O)Nc3cc(N4CCN(C)CC4)cc(C(F)(F)F)c3)ccc2C)ncn1`, which inhibition [1] is on record?
Its inhibition is 7%.

What about the inhibition [2] of the same compound?
Its inhibition is 2.7%.

What about the inhibition [3] of the same compound?
The inhibition was “Dose-Dependent Effect”.

What about the inhibition [4] of the same compound?
Its inhibition is 69.2%.

What does the source list for `CCN1CCN(Cc2ccc(NC(=O)c3ccc(C)c(/C=C/c4cnc5[nH]ccc5c4OC)c3)cc2C(F)(F)F)CC1`?
inhibition [5]: 48.1%; inhibition [6]: 81.1%; inhibition [7]: 27%; inhibition [8]: 81.1%; inhibition [9]: 3.1%; inhibition [10]: 13.7%; inhibition [11]: 1.6%; inhibition [12]: 7.9%; inhibition [13]: 20.9%; inhibition [14]: -9.9%; inhibition [15]: 9.7%; inhibition [16]: 23.9%; inhibition [17]: -9.3%; inhibition [18]: -9.9%; inhibition [19]: -9.1%

Which results are given for `CNc1cc(Oc2cc(C(=O)Nc3cc(-n4cnc(C)c4)cc(C(F)(F)F)c3)ccc2C)ncn1`?
inhibition [1]: 18.4%; inhibition [2]: 24.1%; inhibition [3]: Dose-Dependent Effect

What does the source list for `CCN1CCN(Cc2ccc(NC(=O)c3ccc(C)c(Oc4ccnc5[nH]ccc45)c3)cc2C(F)(F)F)CC1`?
inhibition [5]: 70.8%; inhibition [6]: 37.6%; inhibition [7]: 3.9%; inhibition [8]: 9.5%; inhibition [9]: 6.4%; inhibition [10]: 13.1%; inhibition [11]: 3%; inhibition [12]: -3%; inhibition [13]: -3.9%; inhibition [14]: 62%; inhibition [15]: 6.9%; inhibition [16]: 50.3%; inhibition [17]: -1.6%; inhibition [18]: 3.1%; inhibition [19]: 0.1%; inhibition [4]: 16.1%
